Compounds with a hit are over-represented: about 2.6% of the library has one in this group of screens.
SENP8 block-1 – blocks the human protease SENP8. Q96LD8. purified SENP8, Z-RLRGG-aminoluciferin cleavage, luminescence. inhibition, % at 10 µM. actives 1.2% (n = 330,000). AID 2540; in the data active = inhibition above about 50%
SENP1 FRET inh – inhibitors of human SENP1 SUMO protease catalytic domain. Q9P0U3. recombinant SENP1 catalytic domain, CyPet-SUMO1-YPet FRET cleavage. inhibition, % at 10 µM. actives 0.21% (n = 360,000);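 active = inhibition at least 30% at 10 µM, raw YFP signal under a set limit, fluorescence ratio 0.5 to 1.5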;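 also: 0% = enzyme with DMSO and 100% = no enzyme wells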
Target sequence (Q9P0U3 419-644 limits assumed): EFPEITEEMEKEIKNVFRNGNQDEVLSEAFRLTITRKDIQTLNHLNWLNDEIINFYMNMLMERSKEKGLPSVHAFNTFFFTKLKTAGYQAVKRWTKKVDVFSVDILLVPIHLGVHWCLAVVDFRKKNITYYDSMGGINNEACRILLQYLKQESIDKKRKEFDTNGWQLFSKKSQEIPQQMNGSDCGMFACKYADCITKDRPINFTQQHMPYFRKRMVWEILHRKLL
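Controls: no-enzyme wells low, DMSO-plus-enzyme wells high control. Test system: human recombinant His6-tagged SENP1 catalytic domain enzyme. Reagent: SFCypet-SUMO1-SFYpet FRET protein substrate, 25 nM final. Doses: one dose per compound, 10 µM, 0.5% DMSO. Detection: FRET, CFP and YFP emission. Timing: 50 min reaction at room temperature.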
SENP6 inh – SENP6 protease inhibition | inhibition, % at 10 µM | Q9GZR1 | AID 2599 | Recombinant SENP6 catalytic domain, aminoluciferin luminescence | actives 1.8% (n = 330,000);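 active = inhibition above about 50% at the single tested dose, limit read from the data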;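 also: plate controls were DMSO wells with enzyme for no effect and DMSO wells lacking enzyme for full effect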
SENP7 block – SENP7 protease inhibition; Q9BQF6; recombinant SENP7, Z-RLRGG-aminoluciferin luminescence, 40 min; inhibition, % at 5 µM; actives 1.5% (n = 330,000); AID 434973;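 active = inhibition above about 50% at the single test dose, limit read from the data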;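 also: plate controls were DMSO with enzyme for no effect and no enzyme buffer wells for full effect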
SENP8 block-2 – blocks human SENP8 cleavage of Nedd8 substrate | AID 602440 | recombinant SENP8, Nedd8 substrate fluorescence | actives 0.64% (n = 360,000) | inhibition, % at 20 µM; in the data active = inhibition mostly above about 40%, no sharp cut-off; inactive = mostly below about 27%
UCH37 DUB inh – blocks the human deubiquitinase UCH37; Q9Y5K5; purified proteasome/UCH37, Ub-AMC cleavage fluorescence; inhibition, % (no concentration beside the values); actives 0.33% (n = 330,000); AID 588478;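 active = mean inhibition over replicate wells above about 20%, limit read from the data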;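 also: 0% = compound-free wells with enzyme and 100% = wells lacking proteasome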
Target sequence (Q9Y5K5 whole entry, looked up): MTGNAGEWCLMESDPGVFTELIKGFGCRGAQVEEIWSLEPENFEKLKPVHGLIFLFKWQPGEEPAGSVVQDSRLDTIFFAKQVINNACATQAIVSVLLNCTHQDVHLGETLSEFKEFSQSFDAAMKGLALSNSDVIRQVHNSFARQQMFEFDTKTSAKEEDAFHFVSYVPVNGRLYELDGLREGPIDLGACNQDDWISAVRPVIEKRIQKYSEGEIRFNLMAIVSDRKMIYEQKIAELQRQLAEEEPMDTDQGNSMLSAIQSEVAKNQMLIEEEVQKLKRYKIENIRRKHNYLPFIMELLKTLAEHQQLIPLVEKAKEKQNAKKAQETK
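Reagent: Ub-AMC substrate; assay system: Proteasome-associated human UCH37 deubiquitinase; controls: no-proteasome and no-compound wells; read-out: % inhibition of Ub-AMC cleavage fluorescence; timing: 30 min preincubation with enzyme, 25 min cleavage at room temperature; signal: AMC fluorescence from Ub-AMC cleavage, excitation 355 nm, emission 460 nm; buffer or medium: Tris-HCl pH 7.4 plus ovalbumin, ATP-MgCl2, DTT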
SENP8 conf – human SENP8 inhibition, confirmed | inhibition, % at 12.5 µM | Recombinant SENP8, Z-RLRGG-aminoluciferin luminescence, 60 min | actives 40% (n = 6,200) | shares compounds with SENP7 block;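 active = mean inhibition across replicates above about 50%, limit read from the data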
SENP6 confirm – human SENP6 inhibition, confirmed; shares compounds with SENP7 block; recombinant SENP6, Z-RLRGG-aminoluciferin luminescence; actives 58% (n = 6,200); inhibition, % at 12.5 µM
SENP7 conf – confirmation of human SENP7 protease inhibitors | actives 69% (n = 6,200) | inhibition, % at 12.5 µM | shares compounds with SENP7 block | recombinant SENP7, Z-RLRGG-aminoluciferin luminescence, 40 min
Casp3 SENP sel – caspase-3 inhibition (SENP selectivity assay). purified caspase-3, Z-DEVD-aminoluciferin luminescence, 60 min. actives 60% (n = 6,200). AID 488918. shares compounds with SENP7 block. inhibition, % at 12.5 µM;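 active = mean inhibition above about 50%, limit read from the data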;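 also: plate controls were enzyme with DMSO for no effect and wells without caspase-3 for full effect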
SENP luc ctr – luminescence interference (SENP counter-screen); inhibition, % at 12.5 µM; shares compounds with SENP7 block; AID 488919; actives 39% (n = 6,200); Pre-incubated SENP8/Z-RLRGG-aminoluciferin, luciferase luminescence interference;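 active = mean inhibition above about 50% when retested at one dose, limit read from the data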;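 also: plate controls were DMSO wells with completed reaction for no effect and substrate without enzyme for full effect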
* marks the source's active call; other numbers are inactive results; i = inactive; . = no result given.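 The calls were made as follows, unless noted: active = mean inhibition above about 50% in the one-dose retest (limit read from the data); inactive = the rest.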

SMILES	SENP8 block-1	SENP1 FRET inh	SENP6 inh	SENP7 block	SENP8 block-2	UCH37 DUB inh	SENP8 conf	SENP6 confirm	SENP7 conf	Casp3 SENP sel	SENP luc ctr
COc1ccc(/C=C/C(=O)NCC(=O)NN=C(C)c2ccco2)cc1	.	.	.	.	.	4	.	.	.	.	.
C=CCOc1ccc(C=NNC(C)=O)cc1OCC	.	.	.	.	.	5	.	.	.	.	.
Cc1ccc(/C(N)=N/OC(=O)c2ccc(Cl)cc2Cl)cc1	49	2	79*	64*	5	0	33	50*	84*	47	59*
COc1ccc2sc3ccccc3c(=O)c2c1	74*	-23	88*	81*	i	-32	46	47	78*	53*	28
Br/C(C=NN1CCN(c2ccccn2)CC1)=C\c1ccccc1	.	.	.	.	.	-1	.	.	.	.	.
O=C(Cc1cccs1)Nc1ccc(-c2nc3ccccc3[nH]2)cc1	17	3	59*	84*	-399	-70	15	18	87*	68*	32
O=[N+]([O-])c1ccc(C2CCCCC2=NOCc2ccccc2F)c([N+](=O)[O-])c1 (stereo not drawn)	.	.	.	.	.	2	.	.	.	.	.
N#Cc1c(NC(=O)CSc2ncn[nH]2)sc2c1CCCCC2	68*	1	76*	33	16	7	27	83*	89*	23	48
CCOC(=O)c1sc(NC(=O)Nc2ccccc2Cl)cc1C	95*	-2	95*	99*	-41	2	95*	96*	100*	89*	43
O=C1CCCC(O)=C1N=Nc1cccc(C(=O)O)c1	61*	-1	77*	80*	21	13	14	78*	96*	22	70*
CCNC(=S)NNC(=S)NCc1ccccc1	-3	2	-7	5	5	1	.	.	.	.	.
c1ccc(Oc2cc(-n3cccn3)ncn2)cc1	41	0	54*	46	5	4	3	33	75*	68*	14
O=C(COc1ccccc1-c1ccccc1)NN=Cc1cccc2ccccc12	.	.	.	.	.	3	.	.	.	.	.
Brc1ccccc1-c1nc(-c2ccccc2)no1	95*	.	97*	98*	.	-1	13	99*	103*	94*	91*
N#CC(=C1CCCC1)c1nc(-c2ccccc2O)cs1	63*	-1	86*	90*	5	2	9	33	40	53*	55*
COc1cccc(C=NNC(=O)CNC(=O)COc2ccccc2)c1O	.	.	.	.	.	0	.	.	.	.	.
CCOC(=O)C1(C(F)(F)F)N=C(C(F)(F)F)Nc2ccccc21 (stereo not drawn)	-5	0	3	72*	5	1	9	7	2	-4	-8
O=C(Nc1ccc2c(c1)OCCO2)c1cccs1	46	0	76*	72*	28	7	51*	50*	85*	81*	68*
COc1ccc(CN=Cc2c(O)[nH]c3ccccc23)cc1	-9	-1	9	-1	7	8	.	.	.	.	.
O=C(NN=Cc1ccccn1)c1cccc([N+](=O)[O-])c1	.	.	.	.	.	3	.	.	.	.	.
Cc1ccc(C(=O)Nc2cccc(C(=O)O)c2)cc1	95*	.	92*	99*	.	0	99*	100*	103*	96*	98*
c1ccc(Cc2ccc(OCCn3cncn3)cc2)cc1	-6	-1	-5	-6	21	5	.	.	.	.	.
CC1Cc2cc(/C=C3/SC(=S)NC3=O)ccc2O1 (stereo not drawn)	67*	-14	74*	2	22	10	11	76*	84*	47	0
O=C(NCCS(=O)(=O)NCc1ccccc1)c1ccc2c(c1)OCO2	3	2	-1	-12	20	1	.	.	.	.	.
CC(C)(C)NC(=O)CN(C(=O)CSc1nnc(COc2ccccc2)o1)c1cccc(F)c1	2	1	-5	52*	12	1	0	-1	-3	-4	-4
SMILES	SENP8 block-1	SENP1 FRET inh	SENP6 inh	SENP7 block	SENP8 block-2	UCH37 DUB inh	SENP8 conf	SENP6 confirm	SENP7 conf	Casp3 SENP sel	SENP luc ctr
Nc1ccc2nn(-c3cccc4ccccc34)nc2c1	85*	-15	79*	77*	-490	-245	-3	27	16	6	7
CCOC(=O)c1c(N)sc(C(=O)Nc2ccccc2F)c1C	74*	3	81*	78*	-73	0	63*	63*	88*	67*	33
CC12CCC(C(=O)NN=Cc3ccc(O)cc3O)(OC1=O)C2(C)C (stereo not drawn)	.	.	.	.	.	0	.	.	.	.	.
O=C1c2ccccc2-c2nnc(-c3ccc(F)cc3)cc21	90*	3	83*	99*	42*	2	86*	84*	82*	44	1
O=[N+]([O-])c1ccccc1N/N=C\c1ccccc1Cl	84*	3	91*	97*	36	.	16	17	7	56*	3
O=C(O)CCN1C(=O)/C(=C\c2cccc(OCc3ccccc3)c2)SC1=S	96*	1	96*	37	12	8	4	6	0	-2	4
CC(CCC(=O)O)C1CCC2C3CCC4C[C@H](O)CCC4(C)C3CC(=O)C12C (stereo partly drawn)	-5	3	-7	4	21	4	.	.	.	.	.
CCOC(=S)NC(=NS(=O)(=O)c1ccccc1)c1ccccc1	.	.	.	.	.	2	.	.	.	.	.
CN=c1scc(-c2ccc([N+](=O)[O-])cc2)n1N=Cc1ccco1	.	.	.	.	.	6	.	.	.	.	.
Cc1ccc(O)c(N=Cc2sc3ccccc3c2Cl)c1	1	2	30	1	8	8	.	.	.	.	.
NC(=O)c1ccccc1OCC(=O)Nc1ccc(Cl)c(Cl)c1	18	2	52*	27	13	2	15	21	64*	24	11
CN=c1scc(-c2cccs2)n1/N=C/c1ccc(O)c(O)c1O	82*	3	79*	57*	30	.	95*	95*	99*	80*	82*
COc1cc(/C=N/NC(=O)c2cncc(Br)c2)cc([N+](=O)[O-])c1O	66*	-32	83*	72*	28	.	84*	80*	96*	84*	61*
COc1ccc(/C=C2\SC(=S)N(c3cccnc3)C2=O)cc1	1	0	-13	4	31	6	.	.	.	.	.
COc1ccc(OC)c(C(c2c(C)[nH][nH]c2=O)c2c(C)[nH][nH]c2=O)c1	8	1	7	1	33	2	.	.	.	.	.
